Results reported in publication PMC4230422 (Journal of Experimental & Clinical Cancer Research : CR, 2014).

Columns and labels:
VM-CUB1 [1] = test: CellTiter-Glo ATP cell viability assay, VM-CUB1; assay type: cell-based, human; settings: VM-CUB1, 72 h of HDAC8 inhibitor treatment
Procedure, shortened: (§1)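 UCCs kept in DMEM GlutaMAX-I plus 10% FCS at 37°C, 5% CO2. Cells seeded in 96-well plates and grown 24 h, then given one treatment at the indicated inhibitor concentrations (10 mM DMSO stock) or DMSO for 72 h. Viable cells read as total cellular ATP by CellTiter-Glo luminescence. IC50 and dose-response curves fitted by non-linear regression.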

SW-1710 [2] = test: CellTiter-Glo ATP cell viability assay, SW-1710; assay type: cell-based, human; settings: SW-1710, 72 h of HDAC8 inhibitor treatment
Procedure, shortened: as §1

RT-112 [3] = test: CellTiter-Glo ATP cell viability assay, RT-112; assay type: cell-based, human; settings: RT-112, 72 h of HDAC8 inhibitor treatment
Procedure, shortened: as §1

639-V [4] = test: CellTiter-Glo ATP cell viability assay, 639-V; assay type: cell-based, human; settings: 72 h of HDAC8 inhibitor treatment
Procedure, shortened: as §1

UM-UC-3 [5] = test: CellTiter-Glo ATP cell viability assay, UM-UC-3; assay type: cell-based, human; settings: UM-UC-3, 72 h of HDAC8 inhibitor treatment
Procedure, shortened: as §1

[6] = system: Normal Uroepithelial Control; test: CellTiter-Glo ATP cell viability assay, normal uroepithelial control; assay type: cell-based, human; settings: 72 h of HDAC8 inhibitor treatment
Procedure, shortened: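 Normal urothelial cells isolated from ureters after nephrectomy, grown in keratinocyte serum-free medium with 0.25 ng/ml EGF and 12.5 μg/ml bovine pituitary extract. Seeded in 96-well plates for 24 h, then treated once with the indicated inhibitor concentrations (10 mM DMSO stock) or DMSO for 72 h. Read by CellTiter-Glo total-ATP luminescence. IC50 from non-linear regression.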

[7] = system: urothelial cancer cell lines (UCCs); test: CellTiter-Glo ATP cell viability assay, urothelial cancer cell line panel; assay type: cell-based, human; settings: 72 h inhibitor treatment
Procedure, shortened: as §1

VM-CUB1 [8] = test: Colony forming assay, VM-CUB1; assay type: cell-based, human; settings: VM-CUB1, 72 h treatment at IC50 concentrations
Procedure, shortened: (§2)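 After a single 72 h inhibitor or DMSO treatment, cells were replated at 500 to 1,000 cells per well in 6-well plates and grown 10 days. Then PBS-washed, fixed briefly in 50% methanol and 10 min in 100% methanol, and Giemsa-stained. Colony number and size measured by image analysis against the DMSO control.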

SW-1710 [9] = test: Colony forming assay, SW-1710; assay type: cell-based, human; settings: SW-1710, 72 h treatment at IC50 concentrations
Procedure, shortened: as §2

RT-112 [10] = test: Colony forming assay, RT-112; assay type: cell-based, human; settings: RT-112, 72 h treatment at IC50 concentrations
Procedure, shortened: as §2

639-V [11] = test: Colony forming assay, 639-V; assay type: cell-based, human; settings: 72 h treatment at IC50 concentrations
Procedure, shortened: as §2

UM-UC-3 [12] = test: Colony forming assay, UM-UC-3; assay type: cell-based, human; settings: UM-UC-3, 72 h treatment at IC50 concentrations
Procedure, shortened: as §2

VM-CUB1 [13] = test: Wound healing migration assay, VM-CUB1; assay type: cell-based, human; settings: VM-CUB1, IC50 concentrations, especially after 6 - 12 h
UM-UC-3 [14] = test: Wound healing migration assay, UM-UC-3; assay type: cell-based, human; settings: UM-UC-3, IC50 concentrations, especially after 6 - 12 h
[15] = system: thymidylate synthase (TS); test: Western blot of thymidylate synthase in UCCs; assay type: cell-based, human; settings: inhibitor IC50, 72 h
PARP = test: Western blot of PARP cleavage in UCCs; assay type: cell-based, human; settings: SW-1710, inhibitor IC50, 72 h
p21 = test: Western blot of p21 in UCCs; assay type: cell-based, human
acetylated α-tubulin = test: Western blot of acetylated α-tubulin in UCCs; assay type: cell-based, human; settings: all cell lines, inhibitor IC50, 72 h
[16] = system: urothelial cancer cell lines (UCCs); test: Cell cycle analysis by flow cytometry; assay type: cell-based, human; settings: for G1-fraction / G2/M-arrest: VM-CUB1, SW-1710, 639-V and UM-UC-3 cells, inhibitor IC50, 72 h; for sub-G1 fraction: VM-CUB1 and SW-1710, inhibitor IC50, 72 h
Procedure, shortened: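 UCCs grown in DMEM GlutaMAX-I with 10% FCS at 37°C and 5% CO2. One inhibitor dose was given 24 h after seeding (10 mM DMSO stock), with DMSO as solvent control and the pan-HDAC inhibitor SAHA (2.5 μM). After 72 h, attached and floating cells were stained in PI buffer (50 μg/ml PI, 0.1% sodium citrate, 0.1% Triton X-100) and run on flow cytometry. Sub-G1 counted as apoptotic.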

[17] = system: acetylated histone H3 and H4; test: Western blot of histone H3 and H4 acetylation; assay type: cell-based, human; settings: for H4 acetylation: 639-V, inhibitor IC50, 72 h
Procedure, shortened: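 Histone acetylation checked after 72 h inhibitor or DMSO treatment. 1 μg of each sample run on 15% SDS-PAGE and transferred to PVDF. Probed for acetylated H3 (1:2,000), total H3 (1:1,000), acetylated H4 (1:1,000) and total H4 (1:500). Blocking in 5% milk/TBST, primary 1 h at room temperature or overnight at 4°C, HRP-conjugated secondaries.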

HDAC1, HDAC2 and HDAC3 = test: Expression of other class I HDACs; assay type: cell-based, human; settings: SW-1710 and VM-CUB1 cells, inhibitor IC50, 72 h, western blot
HDAC6 = settings: in vitro; cited from earlier work
[18] = VM-CUB1, SW-1710 and UM-UC-3 cells
[19] = SW-1710 and 639-V, inhibitor IC50, 72 h

| Structure (SMILES) | IC50 (VM-CUB1 [1]) | IC50 (SW-1710 [2]) | IC50 (RT-112 [3]) | IC50 (639-V [4]) | IC50 (UM-UC-3 [5]) | IC50 [6] | viability of all UCCs [7] | clonogenic growth (VM-CUB1 [8]) | clonogenic growth (SW-1710 [9]) | clonogenic growth (RT-112 [10]) | clonogenic growth (639-V [11]) | clonogenic growth (UM-UC-3 [12]) | wound healing (relative scratch size) vs DMSO control (VM-CUB1 [13]) | wound healing (relative scratch size) vs DMSO control (UM-UC-3 [14]) | expression of thymidylate synthase (TS) ([15]; 639-V and RT-112 cells) | expression of thymidylate synthase (TS) [15, 18] | p21 expression (p21; [19]) | G1-fraction [16] | G2/M-arrest [16] | sub-G1 fraction [16] | further results |
| --- | --- | --- | --- | --- | --- | --- | --- | --- | --- | --- | --- | --- | --- | --- | --- | --- | --- | --- | --- | --- | --- |
| O=C(NO)c1ccc(-c2cccc3ccccc23)cc1 [Compound 6, 4-naphtyl-benzoil hydroxamic acid] | 16 µM | 18.8 µM | 9.1 µM | 18.6 µM | 18.2 µM | 10.2 µM | significantly reduced | most efficient | active | active | most efficient | most efficient | clear difference | clear difference | No effects | weakly reduced | decreased | significant decrease | indications of a G2/M-arrest | significant increase | IC50 (RT-112 [3]; listed as c6): ~9.1 µM; cleavage of PARP (PARP): Increased cleavage of PARP; p21 expression (p21; UM-UC-3, inhibitor IC50, 72 h): decreased; acetylated α-tubulin (acetylated α-tubulin; listed as c6): strong increase; H4 acetylation [17]: slight increase; protein expression of HDAC1 and HDAC2/3 (HDAC1, HDAC2 and HDAC3): slightly reduced; inhibition of HDAC6 (HDAC6): do not inhibit HDAC6 efficiently |
| O=C(CCCCCCC(=O)Nc1ccccc1)NO [SAHA, suberoylanilide hydroxamic acid, reference compound] |  |  |  |  |  |  |  |  |  |  |  |  |  |  |  |  |  |  |  |  | histone H3 or H4 acetylation ([17]; SAHA control): led to a change |
| O=C(NO)c1cccc2ccccc12 [Compound 2, 1-napthohydroxamic acid, reference compound] | ≥ 50 µM | ≥ 50 µM | ≥ 50 µM | ≥ 50 µM | ≥ 50 µM | ≥ 50 µM |  | inhibited clonogenicity |  |  |  |  |  |  |  |  |  |  |  |  | IC50 (RT-112 [3]; listed as c2): > 50 µM |
| O=C(/C=C/Cc1cccc2ccccc12)NO [Compound 5, δ-naphtyl-trans 2-butenoil hydroxamic acid] | 18.7 µM | 20.8 µM | 9.7 µM | 12.6 µM | 18.9 µM | 24.2 µM | significantly reduced | completely abolished | no effect | moderate reduction of colony numbers | moderate reduction of colony numbers | moderate reduction of colony numbers | clear difference | clear difference | No effects | weakly reduced | decreased | significant decrease | indications of a G2/M-arrest | significant increase | IC50 (RT-112 [3]; listed as c5): ~9.7 µM; acetylated α-tubulin (acetylated α-tubulin; listed as c5): strong increase; H4 acetylation [17]: slight increase; protein expression of HDAC1 and HDAC2/3 (HDAC1, HDAC2 and HDAC3): slightly reduced; inhibition of HDAC6 (HDAC6): do not inhibit HDAC6 efficiently |
